Test results reported in the array DNA melting data of Ke et al. (doi:10.1101/2024.01.08.574731).

Tests used:
[1] = melting temperature; fluorescence melt of hairpins on a sequencing array, two-state fit, raised by 9.35 °C to match UV melts; conditions: sodium 0.088 M
Outline: (§1)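 In 50 mM Na-HEPES pH 8.0 containing 25 mM NaCl, hairpins from the library on a sequenced MiSeq flow cell were imaged for Cy3 fluorescence at 2.5 °C steps up to 60 °C, with Cy3 and quencher oligos annealed. After normalisation to pre-quench Cy3 and to control constructs, two-state fits with bootstrapping gave melting temperature and folding enthalpy. Four replicates were combined by inverse-variance weighting, and fitted temperatures were shifted up by 9.35 °C to match UV melts.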

[2] = folding enthalpy; higher = less favourable; fluorescence melt of hairpins on a sequencing array, two-state fit; conditions: sodium 0.088 M
Outline: as §1

GAGAACCGAAAGGTGCTC (((.(((....))).)))
Tm [1]: 56.5 °C | folding enthalpy [2]: -34.3 kcal/mol

GAGAACGAAAGTTACTC ((((((....))).)))
Tm [1]: 31.1 °C | folding enthalpy [2]: -12.4 kcal/mol

GAGAACGAAAGTTATCTC ((((((....)))..)))
Tm [1]: 43 °C | folding enthalpy [2]: -26 kcal/mol

GAGAACGAAAGTTCCCTC ((((((....)))..)))
Tm [1]: 38.9 °C | folding enthalpy [2]: -14 kcal/mol

GAGAACGAAAGTTCCTC ((((((....))).)))
Tm [1]: 42.7 °C | folding enthalpy [2]: -14.2 kcal/mol

GAGAAGAAATTCTC (((((....)))))
Tm [1]: 28.9 °C | folding enthalpy [2]: -9.49 kcal/mol

GAGAAGCGAAAGCTACTC (((.(((....))).)))
Tm [1]: 49.9 °C | folding enthalpy [2]: -28.8 kcal/mol

GAGAATCCGAAAGGACTC (((..(((....))))))
Tm [1]: 27.7 °C | folding enthalpy [2]: -16 kcal/mol

GAGACACGAAAGTGACTC (((.(((....))).)))
Tm [1]: 55.6 °C | folding enthalpy [2]: -36 kcal/mol

GAGACAGAAATGTCTC ((((((....))))))
Tm [1]: 52.5 °C | folding enthalpy [2]: -34.4 kcal/mol

GAGACCCGAAAGGGCCTC (((.(((....))).)))
Tm [1]: 58.5 °C | folding enthalpy [2]: -28.8 kcal/mol

GAGACCGAAAGGTAGCTC ((((((....)))..)))
Tm [1]: 39.6 °C | folding enthalpy [2]: -18.5 kcal/mol

GAGACCGAAAGGTCGCTC ((((((....)))..)))
Tm [1]: 69.1 °C | folding enthalpy [2]: -14.3 kcal/mol

GAGACCGAAAGGTTACTC ((((((....)))..)))
Tm [1]: 34.8 °C | folding enthalpy [2]: -12.8 kcal/mol

GAGACGCGAAAGCGCTC (((.(((....))))))
Tm [1]: 50 °C | folding enthalpy [2]: -14.3 kcal/mol

GAGACGGGAAACCGTCTC (((((((....)))))))
Tm [1]: 69 °C | folding enthalpy [2]: -28 kcal/mol

GAGACTCCGAAAGGACTC (((..(((....))))))
Tm [1]: 25.6 °C | folding enthalpy [2]: -12.8 kcal/mol

GAGACTGGAAACAGCCTC (((.(((....))).)))
Tm [1]: 43.3 °C | folding enthalpy [2]: -23.8 kcal/mol

GAGACTGGAAACAGTCTC (((((((....)))))))
Tm [1]: 64.8 °C | folding enthalpy [2]: -40.3 kcal/mol

GAGAGAGCGAAAGCTCTC (((..(((....))))))
Tm [1]: 56.7 °C | folding enthalpy [2]: -9.57 kcal/mol

GAGAGAGGAAACTCTTTC ((.((((....)))).))
Tm [1]: 29.9 °C | folding enthalpy [2]: -20.5 kcal/mol

GAGAGCCGAAAGGCCTC (((.(((....))))))
Tm [1]: 55.3 °C | folding enthalpy [2]: -15.6 kcal/mol

GAGAGCGAAAGCTCCTC ((((((....))).)))
Tm [1]: 49 °C | folding enthalpy [2]: -10.3 kcal/mol

GAGAGCGAAAGCTTACTC ((((((....)))..)))
Tm [1]: 30.6 °C | folding enthalpy [2]: -12.3 kcal/mol

GAGAGCGGAAACACTCTC (((((.(....).)))))
Tm [1]: 43 °C | folding enthalpy [2]: -28.1 kcal/mol

GAGAGCGGAAACGCCCTC (((.(((....))).)))
Tm [1]: 47.2 °C | folding enthalpy [2]: -16.7 kcal/mol

GAGAGCGGAAACGCTTTC ((.((((....)))).))
Tm [1]: 46.4 °C | folding enthalpy [2]: -17.3 kcal/mol

GAGAGCGGAAACGTTCTC ((((.((....)).))))
Tm [1]: 49.1 °C | folding enthalpy [2]: -34.6 kcal/mol

GAGAGGCGAAAGCCGCTC (((.(((....))).)))
Tm [1]: 66.1 °C | folding enthalpy [2]: -18.9 kcal/mol

GAGAGGGGAAACTCTCTC (((((.(....).)))))
Tm [1]: 49.4 °C | folding enthalpy [2]: -26.2 kcal/mol

GAGAGTGCGAAAGCACTC (((..(((....))))))
Tm [1]: 64.5 °C | folding enthalpy [2]: -7.98 kcal/mol

GAGAGTGGAAACACCCTC (((.(((....))).)))
Tm [1]: 36 °C | folding enthalpy [2]: -26.8 kcal/mol

GAGAGTGGAAACGCTCTC (((((.(....).)))))
Tm [1]: 51.7 °C | folding enthalpy [2]: -36.8 kcal/mol

GAGATAACGAAAGTTCTC (((..(((....))))))
Tm [1]: 30.7 °C | folding enthalpy [2]: -20.8 kcal/mol

GAGATACCGAAAGGTCTC (((..(((....))))))
Tm [1]: 34.3 °C | folding enthalpy [2]: -15.6 kcal/mol

GAGATACGAAAGTAACTC (((.(((....))).)))
Tm [1]: 44.7 °C | folding enthalpy [2]: -26 kcal/mol

GAGATACGAAAGTACTC (((.(((....))))))
Tm [1]: 36.7 °C | folding enthalpy [2]: -19.9 kcal/mol

GAGATACGAAAGTAGCTC (((.(((....))).)))
Tm [1]: 57.5 °C | folding enthalpy [2]: -40.8 kcal/mol

GAGATCCGAAAGGACTC (((.(((....))))))
Tm [1]: 44.2 °C | folding enthalpy [2]: -18.9 kcal/mol

GAGATGCGAAAGCACTC (((.(((....))))))
Tm [1]: 48.4 °C | folding enthalpy [2]: -19.2 kcal/mol

GAGATGGGAAACCATTTC ((.((((....)))).))
Tm [1]: 35 °C | folding enthalpy [2]: -26.8 kcal/mol

GAGATGGGAAACCGTCTC ((((.((....)).))))
Tm [1]: 49.6 °C | folding enthalpy [2]: -38.2 kcal/mol

GAGATGGGAAACTATCTC (((((.(....).)))))
Tm [1]: 40.7 °C | folding enthalpy [2]: -32 kcal/mol

GAGCAAGCGAAAGCTCTC (((..(((....))))))
Tm [1]: 35.1 °C | folding enthalpy [2]: -11.6 kcal/mol

GAGCACGAAAGTGACTC ((((((....))).)))
Tm [1]: 47.3 °C | folding enthalpy [2]: -19.5 kcal/mol

GAGCAGAAATGCTC (((((....)))))
Tm [1]: 53.6 °C | folding enthalpy [2]: -29.8 kcal/mol

GAGCAGGGAAACCTACTC (((.(((....))).)))
Tm [1]: 39.5 °C | folding enthalpy [2]: -22.1 kcal/mol

GAGCATGGAAACATGCCC (.(((((....))))).)
Tm [1]: 44 °C | folding enthalpy [2]: -12.8 kcal/mol

GAGCATGGAAACGTGCTC (((((.(....).)))))
Tm [1]: 52.9 °C | folding enthalpy [2]: -47.3 kcal/mol

GAGCCACGAAAGTGACTC (((.(((....))).)))
Tm [1]: 54.5 °C | folding enthalpy [2]: -45.2 kcal/mol

GAGCCACGAAAGTGCTC (((.(((....))))))
Tm [1]: 54.2 °C | folding enthalpy [2]: -19.9 kcal/mol

GAGCCAGCGAAAGCTCTC (((..(((....))))))
Tm [1]: 34.8 °C | folding enthalpy [2]: -10.3 kcal/mol

GAGCCAGGAAACTGGCCC (.(((((....))))).)
Tm [1]: 45.8 °C | folding enthalpy [2]: -11.3 kcal/mol

GAGCCCCCGAAAGGGCTC (((..(((....))))))
Tm [1]: 65.4 °C | folding enthalpy [2]: -32.3 kcal/mol

GAGCCCGAAAGGGACTC ((((((....))).)))
Tm [1]: 54.8 °C | folding enthalpy [2]: -22.9 kcal/mol

GAGCCCGAAAGGGGGCTC ((((((....)))..)))
Tm [1]: 68.6 °C | folding enthalpy [2]: -22.8 kcal/mol

GAGCCCGCGAAAGCGCTC (((..(((....))))))
Tm [1]: 39.2 °C | folding enthalpy [2]: -11.2 kcal/mol

GAGCCCGGAAACGGGTTC ((.((((....)))).))
Tm [1]: 56.7 °C | folding enthalpy [2]: -27 kcal/mol

GAGCCGGCGAAAGCCCTC (((..(((....))))))
Tm [1]: 28.7 °C | folding enthalpy [2]: -8.17 kcal/mol

GAGCCTGGAAACAGACTC (((.(((....))).)))
Tm [1]: 43.6 °C | folding enthalpy [2]: -31.9 kcal/mol

GAGCCTGGAAACGGGTTC ((.((.(....).)).))
Tm [1]: 36.4 °C | folding enthalpy [2]: -27.5 kcal/mol

GAGCGACCGAAAGGTCTC (((..(((....))))))
Tm [1]: 33.1 °C | folding enthalpy [2]: -10.2 kcal/mol

GAGCGCCGAAAGGCTCTC (((.(((....))).)))
Tm [1]: 50.7 °C | folding enthalpy [2]: -21.4 kcal/mol

GAGCGCGAAAGCGACCTC ((((((....)))..)))
Tm [1]: 46.6 °C | folding enthalpy [2]: -11.8 kcal/mol

GAGCGCGAAAGCGCCCTC ((((((....)))..)))
Tm [1]: 46.8 °C | folding enthalpy [2]: -7.61 kcal/mol

GAGCGCGAAAGCGTACTC ((((((....)))..)))
Tm [1]: 44.4 °C | folding enthalpy [2]: -12.1 kcal/mol

GAGCGGACGAAAGTCCTC (((..(((....))))))
Tm [1]: 29.9 °C | folding enthalpy [2]: -8.32 kcal/mol

GAGCGGGCGAAAGCCCTC (((..(((....))))))
Tm [1]: 25.9 °C | folding enthalpy [2]: -6.71 kcal/mol
